Results gathered from unrelated publications.
Lines come from different studies, so protocols differ.
Target: Ribosomal protein S6 kinase beta-1 (RPS6KB1, Homo sapiens, UniProt P23443)

| Structure (SMILES) | read-out | method | concentration | remaining binding [%] |
| --- | --- | --- | --- | --- |
| F[C@@H]1CCN(c2nccc(-c3cnn4ncccc34)n2)C1 | binding | – | 1 µM | 100 |
| O=C(O)c1cc(-c2ccc(C3CCNCC3)cc2)c2ccc(-c3ccc(C(F)(F)F)cc3)cc2c1 | cell-free assay | competition with immobilised ligand | 1 µM | 100 |
| C[C@@H](c1ccc(-n2cnc3c(N)ncnc32)cc1)N1CCc2nn(C)c(Cc3ccccc3)c2C1=O | binding | competition with immobilised ligand | 0.1 µM | 67 |
| COc1cnc(Nc2cccc(S(N)(=O)=O)c2)nc1N1CCN(c2ccccc2)CC1 | binding | competition with immobilised ligand | 1 µM | 94 |
| O=C(NCCCN1CCOCC1)c1ccc(Nc2ncc(Cl)c(-c3ccc(Cl)s3)n2)cc1 | binding | competition with immobilised ligand | 1 µM | 38 |
| CN(C)C(=O)Cn1cc(-c2nc([C@@](C)(c3ccc(-c4cnc(N)nc4)cc3)C3CC3)no2)cn1 | cell-free assay | competition with immobilised ligand | 1 µM | 83 |
| N[C@H]1CCN(c2nccc(-c3cnn4ncccc34)n2)C1 | binding | – | 1 µM | 100 |
| O=C(NCCCN1CCOCC1)c1ccc(Nc2nccc(-c3cc4ccccc4s3)n2)cc1 | binding | competition with immobilised ligand | 1 µM | 92 |
| NS(=O)(=O)c1cc(NC(=O)Cc2ccccc2)ccc1Oc1cccc(Cl)c1 | cell-free assay | competition with immobilised ligand | 1 µM | 69 |
| O=C(c1ccc(Nc2ncc(Cl)c(-c3cc4ccccc4s3)n2)cc1)N1CCC(N2CCCC2)CC1 | binding | competition with immobilised ligand | 1 µM | 37 |
| O=C(NS(=O)(=O)c1ccc(NCC2CCOCC2)c([N+](=O)[O-])c1)c1ccc(N2CCN(Cc3ccc(C(F)(F)F)cc3-c3ccc(Cl)cc3)CC2)cc1Oc1cnc2[nH]ccc2c1 | cell-free assay | competition with immobilised ligand | 1 µM | 81 |
| c1cnn2ncc(-c3ccnc(N4CCC45COC5)n3)c2c1 | binding | – | 1 µM | 66 |
| Nc1ncc2c(n1)-c1c([nH]c3ccc(C#CC4CC4)cc13)CCCC2 | binding | competition with immobilised ligand | 1 µM | 72 |
| CN(C)c1ncc(F)c(-c2cnn3ncccc23)n1 | binding | – | 1 µM | 78 |
| O=C(Nc1c[nH]nc1C(=O)NC1CCNCC1)c1cc(F)cc(F)c1 | binding | competition with immobilised ligand | 1 µM | 99 |
| C[C@H]1CCN(c2nccc(-c3cnn4ncccc34)n2)C1 | binding | – | 1 µM | 81 |
| N#CC1(c2ccccn2)CCN(Cc2cc(C(=O)N3CCCC3)c(=O)n3ccccc23)CC1 | binding | competition with immobilised ligand | 1 µM | 34 |
| Cc1cnn2ncc(-c3ccnc(N(C)C)n3)c2c1 | binding | – | 1 µM | 82 |
| C[C@H](NC(=O)c1cnc2n1[C@](C)(Cc1ccc(C#N)cc1)C(=O)N2c1cc(Cl)c(F)c(Cl)c1)C(=O)NC1(c2ccccn2)CC1 | cell-free assay | competition with immobilised ligand | 1 µM | 100 |
| CNC(=O)[C@@H]1CC[C@@H](n2c(-c3ccc4cnccc4c3)nc3ccc(C(=O)NCc4cccc(C(N)=O)c4)cc32)C1 | binding | competition with immobilised ligand | 1 µM | 87 |
